33 compounds from ChEMBL document CHEMBL1938258, “Discovery and molecular docking of quinolyl-thienyl chalcones as anti-angiogenic agents targeting VEGFR-2 tyrosine kinase” (Bioorg Med Chem Lett, 2012) can be followed below.

Experiment [1] has as its target Vascular endothelial growth factor receptor 2 (Homo sapiens, UniProt P35968). As to the kind of experiment: Inhibition of VEGFR-2 after 1 hr by fluorescence polarization assay. An outline of the steps:
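VEGFR kinase protein in a fluorescence polarization tyrosine kinase kit. Buffer was 20 mM HEPES pH 7.4, 5 mM MgCl2, 2 mM MnCl2, Na3VO4, ATP, 200 ng/mL enzyme and 1 ng/mL poly(Glu,Tyr) 4:1. After 1 h the reaction was stopped with 6 mM EDTA. Anti-phosphotyrosine antibody and PTK green tracer were added, and FP was read after 30 min at room temperature.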

A further experiment deals with HUVEC. As to the kind of experiment: Antiangiogenic activity against VEGF-stimulated HUVEC cells after 72 hrs by BrdU method. Type of experiment: functional, cell-based. To be noted: Homo sapiens. An outline of the steps: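 HUVEC grown overnight at 37 °C, 5% CO2 in 5% FBS medium on type 1 collagen-coated plates. Medium replaced by serum-free medium with graded inhibitor concentrations, then VEGF (10 ng/ml) added 30 min later. Cells incubated a further 72 h, with BrdU present for the last 18–24 h. IC50 taken as K from the fit y = Vmax(1 − x/(K+x)).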

Vascular endothelial growth factor receptor 2, sequence (P35968 whole entry): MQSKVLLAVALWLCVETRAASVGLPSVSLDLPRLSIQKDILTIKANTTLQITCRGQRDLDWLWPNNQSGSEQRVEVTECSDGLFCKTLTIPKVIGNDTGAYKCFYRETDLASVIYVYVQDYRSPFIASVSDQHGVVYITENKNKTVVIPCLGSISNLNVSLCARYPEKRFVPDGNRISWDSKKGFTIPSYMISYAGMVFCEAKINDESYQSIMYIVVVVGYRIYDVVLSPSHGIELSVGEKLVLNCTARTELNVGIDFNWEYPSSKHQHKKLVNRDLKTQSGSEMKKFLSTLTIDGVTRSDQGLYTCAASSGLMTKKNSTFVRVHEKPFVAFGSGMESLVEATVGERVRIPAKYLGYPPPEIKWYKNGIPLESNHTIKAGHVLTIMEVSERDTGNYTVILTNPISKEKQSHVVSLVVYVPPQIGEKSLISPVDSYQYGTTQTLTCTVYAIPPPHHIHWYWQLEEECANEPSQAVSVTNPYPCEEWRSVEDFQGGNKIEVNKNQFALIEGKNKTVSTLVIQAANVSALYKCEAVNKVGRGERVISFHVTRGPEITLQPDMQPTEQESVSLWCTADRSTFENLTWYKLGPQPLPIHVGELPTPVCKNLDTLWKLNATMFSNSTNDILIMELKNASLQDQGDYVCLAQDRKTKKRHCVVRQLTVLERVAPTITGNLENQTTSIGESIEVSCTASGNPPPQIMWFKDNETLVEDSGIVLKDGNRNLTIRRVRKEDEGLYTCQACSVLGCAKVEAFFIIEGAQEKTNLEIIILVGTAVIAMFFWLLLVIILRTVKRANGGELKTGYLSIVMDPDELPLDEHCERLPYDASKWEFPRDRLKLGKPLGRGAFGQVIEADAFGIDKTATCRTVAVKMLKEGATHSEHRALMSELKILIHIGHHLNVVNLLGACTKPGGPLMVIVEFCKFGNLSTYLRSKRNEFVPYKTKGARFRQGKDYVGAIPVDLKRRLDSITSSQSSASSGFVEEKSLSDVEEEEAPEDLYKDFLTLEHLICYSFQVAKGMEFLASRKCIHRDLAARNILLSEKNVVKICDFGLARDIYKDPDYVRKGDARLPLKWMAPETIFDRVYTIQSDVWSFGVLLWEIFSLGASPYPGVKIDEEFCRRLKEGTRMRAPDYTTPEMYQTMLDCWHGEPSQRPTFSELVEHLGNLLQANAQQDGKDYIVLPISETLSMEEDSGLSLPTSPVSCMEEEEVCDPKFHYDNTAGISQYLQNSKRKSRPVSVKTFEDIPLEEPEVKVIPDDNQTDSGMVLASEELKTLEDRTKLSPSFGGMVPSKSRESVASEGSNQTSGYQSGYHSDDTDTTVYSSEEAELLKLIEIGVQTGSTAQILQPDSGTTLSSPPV

Broadly, the IC50 is the concentration that inhibits the measured activity by half. Low readings indicate higher potency, high ones lower potency. For `Cc1csc(C(=O)/C=C/c2cc3cc(C)ccc3nc2Cl)c1`, the figures for the IC50 (in experiment [1]; with HUVEC) were 169 nM and 106 nM, respectively. As to `Cc1ccc2nc(Cl)c(/C=C/C(=O)c3ccsc3)cc2c1`, the IC50 was determined as 287 nM in experiment [1] and 107 nM in the experiment with HUVEC. In the same order, the values of `Cc1ccc2nc(Cl)c(/C=C/C(=O)c3sccc3C)cc2c1` are 185 nM and 127 nM. In the same order, the values of `Cc1ccc2nc(Cl)c(/C=C/C(=O)c3ccc(C)s3)cc2c1` are 176 nM and 128 nM. In the same order, the values of `Cc1ccc2nc(Cl)c(/C=C/C(=O)c3cc(C)sc3C)cc2c1` are 453 nM and 229 nM. As for `Cc1ccc2nc(Cl)c(/C=C/C(=O)c3sccc3Cl)cc2c1`, the IC50 in experiment [1] stood at 87.1 nM; in the experiment with HUVEC it was 37.5 nM. In the same order, the values of `Cc1ccc2nc(Cl)c(/C=C/C(=O)c3ccc(Cl)s3)cc2c1` are 107 nM and 59.4 nM. With `Cc1ccc2nc(Cl)c(/C=C/C(=O)c3cc(Cl)sc3Cl)cc2c1`, the IC50 amounted to 81.4 nM in experiment [1] and 26.2 nM in the experiment with HUVEC. In the same order, the values of `Cc1ccc2nc(Cl)c(/C=C/C(=O)c3sccc3Br)cc2c1` are 129 nM and 61.9 nM. Consider `Cc1ccc2nc(Cl)c(/C=C/C(=O)c3ccc(Br)s3)cc2c1`, for which the figures for the IC50 (in experiment [1]; in the experiment with HUVEC) were 113 nM and 88.4 nM, respectively. In the case of `Cc1ccc2nc(Cl)c(/C=C/C(=O)c3ccc(I)s3)cc2c1`, the IC50 in experiment [1] came out at 154 nM; in the experiment on HUVEC, 129 nM.

As to `Cc1ccc2cc(/C=C/C(=O)c3ccsc3)c(Cl)nc2c1`, the IC50 worked out at 208 nM in experiment [1] and 107 nM in the experiment on HUVEC. For the compound `Cc1ccc2cc(/C=C/C(=O)c3sccc3C)c(Cl)nc2c1`, the IC50 in experiment [1] worked out at 157 nM; in the experiment on HUVEC, 124 nM.

For `Cc1csc(C(=O)/C=C/c2cc3ccc(C)cc3nc2Cl)c1`, the IC50 worked out at 139 nM in experiment [1] and 98.9 nM with HUVEC.

As for `Cc1ccc2cc(/C=C/C(=O)c3ccc(C)s3)c(Cl)nc2c1`, the IC50 in experiment [1] is 130 nM; in the experiment with HUVEC, 102 nM. In the same order, the values of `Cc1ccc2cc(/C=C/C(=O)c3cc(C)sc3C)c(Cl)nc2c1` are 561 nM and 294 nM. As for `Cc1ccc2cc(/C=C/C(=O)c3sccc3Cl)c(Cl)nc2c1`, the figures for the IC50 (in experiment [1]; in the experiment on HUVEC) were 82.7 nM and 34 nM, respectively. On to `Cc1ccc2cc(/C=C/C(=O)c3ccc(Cl)s3)c(Cl)nc2c1`, for which the IC50 in experiment [1] worked out at 92.2 nM; in the experiment on HUVEC, 49.5 nM. Consider `Cc1ccc2cc(/C=C/C(=O)c3cc(Cl)sc3Cl)c(Cl)nc2c1`, for which the IC50 worked out at 73.4 nM in experiment [1] and 21.8 nM with HUVEC. Regarding `Cc1ccc2cc(/C=C/C(=O)c3sccc3Br)c(Cl)nc2c1`, the IC50 in experiment [1] is 112 nM; in the experiment with HUVEC it was 61.9 nM. In the same order, the values of `Cc1ccc2cc(/C=C/C(=O)c3ccc(Br)s3)c(Cl)nc2c1` are 104 nM and 83.6 nM. With `Cc1ccc2cc(/C=C/C(=O)c3ccc(I)s3)c(Cl)nc2c1`, the IC50 in experiment [1] is 148 nM; with HUVEC, 135 nM. As for `Cc1cccc2cc(/C=C/C(=O)c3ccsc3)c(Cl)nc12`, the results for the IC50 (in experiment [1]; in the experiment on HUVEC) were 389 nM and 291 nM, respectively. In the same order, the values of `Cc1ccsc1C(=O)/C=C/c1cc2cccc(C)c2nc1Cl` are 267 nM and 189 nM. In the same order, the values of `Cc1csc(C(=O)/C=C/c2cc3cccc(C)c3nc2Cl)c1` are 233 nM and 153 nM. In the same order, the values of `Cc1ccc(C(=O)/C=C/c2cc3cccc(C)c3nc2Cl)s1` are 262 nM and 145 nM.

On to `Cc1cc(C(=O)/C=C/c2cc3cccc(C)c3nc2Cl)c(C)s1`, for which the IC50 in experiment [1] is > 1000 nM.

For the compound `Cc1cccc2cc(/C=C/C(=O)c3sccc3Cl)c(Cl)nc12`, the values for the IC50 (in experiment [1]; in the experiment with HUVEC) were 130 nM and 91.5 nM, respectively. In the same order, the values of `Cc1cccc2cc(/C=C/C(=O)c3ccc(Cl)s3)c(Cl)nc12` are 189 nM and 116 nM. In the same order, the values of `Cc1cccc2cc(/C=C/C(=O)c3cc(Cl)sc3Cl)c(Cl)nc12` are 358 nM and 295 nM. For the compound `Cc1cccc2cc(/C=C/C(=O)c3sccc3Br)c(Cl)nc12`, the IC50 in experiment [1] stood at 313 nM; with HUVEC, 187 nM. As for `Cc1cccc2cc(/C=C/C(=O)c3ccc(Br)s3)c(Cl)nc12`, the IC50 is 367 nM in experiment [1] and 243 nM in the experiment on HUVEC. In the same order, the values of `Cc1cccc2cc(/C=C/C(=O)c3ccc(I)s3)c(Cl)nc12` are 482 nM and 284 nM.
